Rin1 Abl inh: blocks binding of human Rin1 to Abl; P00519+Q13671; TR-FRET Rin1/Abl binding, biochemical; inhibition, % at 7.35 µM; 0.4% of 360,000 active; in the data active means inhibition above about 5%, passing the limit was not always enough
TDP2 inh: blocks human TDP2 phosphodiesterase activity; 0.34% of 370,000 active; AID 720702; O95551; inhibition, % at 12.8 µM; recombinant TDP2, T5PNP hydrolysis, p-nitrophenol absorbance 415 nm;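 active means inhibition above the mean of all tested compounds plus 3 SD, set per campaign, cut at about 25% in these data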;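 further: 0% = DMSO with enzyme and 100% = buffer with substrate but no TDP2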
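Assay system: recombinant human TDP2 / Reagent: T5PNP substrate at 5 mM, a TopII-DNA adduct mimic / Measured by: epi absorbance from released p-nitrophenol / Evaluation: % inhibition relative to enzyme-containing and enzyme-free wells / Control set: enzyme-free and DMSO wells / Replicates: each compound tested once, singlicate / Schedule: enzyme reaction with compound for 2 h at 37 °C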
UHRF1 binding: human UHRF1 methylated DNA binding inhibitors; inhibition, % at 4.4 µM; UHRF1 binding to methylated oligo, TR-FRET; AID 687016; 0.75% of 370,000 active; in the data active means inhibition above about 21%;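 further: UHRF1 SRA domain binding a hemimethylated CpG hairpin DNA probe; 0% = median of test compound wells and 100% = reference inhibitor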
LEDGF integ inh: blocks HIV-1 LEDGF/p75-dependent DNA integration. TR-FRET IN-LEDGF/p75 DNA integration, Eu/Cy5. inhibition, % at 3.7 µM. 0.64% of 370,000 active;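 active means inhibition above the screen-wide mean plus 3 SD, cut at about 13% in these data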;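 further: signal is the Cy5 over europium emission ratio at 671 and 618 nm; 0% = plate median of compound wells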
MBD2 inh: inhibitors of human MBD2 binding to methylated oligonucleotide. inhibition, % at 4.4 µM. TR-FRET. Q9UBB5. 0.31% of 370,000 active; in the data active means inhibition above about 13%
UHRF1 DNA bind: inhibits human UHRF1 binding to methylated oligonucleotide, MBD2 counter-screen | 25% of 1,000 active | TR-FRET | shares compounds with MBD2 inh | inhibition, % at 4.4 µM; in the data active means inhibition above about 21%;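 further: UHRF1 SRA domain binding a labeled hemimethylated CpG hairpin DNA; 0% = vehicle only and 100% = reference inhibitor with vehicle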
MBD2 DBD conf: confirmation of human MBD2-DBD methylated oligonucleotide binding inhibitors | TR-FRET MBD2-DBD binding to methylated oligonucleotide | AID 720531 | shares compounds with MBD2 inh | 26% of 1,000 active | inhibition, % at 4.4 µM
IN multimer act: HIV-1 integrase multimerization activation, counter-screen; activation, % at 7.7 µM; AID 1053131; shares compounds with LEDGF integ inh; TR-FRET HIV-1 integrase multimerization, biochemical; 17% of 2,000 active; in the data active means activation above about 8.9%
TRFRET interf: optically interferes with TR-FRET readout in LEDGF counter-screen; shares compounds with LEDGF integ inh; TR-FRET optical interference counterscreen, HIV-1 IN multimerization; inhibition, % at 7.7 µM; 2,000 tested, under 10 active; AID 1053135;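 active means inhibition above the mean over all tested compounds plus 3 SD, which no compound reached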;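 further: 0% = integrase with antibodies and DMSO and 100% = antibodies without integrase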
LEDGF integ conf: LEDGF/p75-dependent HIV-1 integration inhibition, confirmation; TR-FRET LEDGF/p75-dependent HIV-1 integration, biochemical; 36% of 2,000 active; shares compounds with LEDGF integ inh; inhibition, % at 3.7 µM
Numbers without * were called inactive. Sampled rows, rich in hits. Any-hit rate of the full collection: about 1.9%. Unless noted, no stated cut-off is given here; in the data, active means inhibition above about 14%; inactive means the rest.

Screening Cc1ccc(-n2c(SCC(=O)Nc3ccccc3-c3ccccc3)nnc2-c2cccs2)cc1 returned TDP2 inh -10, UHRF1 binding 1, LEDGF integ inh 8 and MBD2 inh 1.
For O=C1CC(=O)N(Cc2ccco2)C(=O)N1 the results were Rin1 Abl inh 4, TDP2 inh 16, UHRF1 binding 93*, LEDGF integ inh 89*, MBD2 inh 64*, UHRF1 DNA bind 100*, MBD2 DBD conf 74*, IN multimer act 18*, TRFRET interf -90 and LEDGF integ conf 87*.
O=C(O)c1ccc(-n2cccc2/C=C2/NC(=O)N(c3ccccc3)C2=O)cc1 was read as Rin1 Abl inh -2, TDP2 inh -9, UHRF1 binding 77*, LEDGF integ inh 22*, MBD2 inh 37*, UHRF1 DNA bind 72*, MBD2 DBD conf 44*, IN multimer act 14*, TRFRET interf -72 and LEDGF integ conf 31*.
CCN(CC)c1ccc(-c2nn3c(-c4ccc(C(C)(C)C)cc4)nnc3s2)cc1 was read as TDP2 inh -5, UHRF1 binding -1, LEDGF integ inh 3 and MBD2 inh 1.
For O=C(O)c1ccc(-n2cccc2/C=C2/NC(=O)N(c3cccc(Cl)c3)C2=O)cc1 the results were Rin1 Abl inh 1, TDP2 inh -6, UHRF1 binding 81*, LEDGF integ inh 33*, MBD2 inh 39*, UHRF1 DNA bind 78*, MBD2 DBD conf 49*, IN multimer act 13*, TRFRET interf -63 and LEDGF integ conf 31*.
`Cc1ccc(C(=O)NC(C)C2CC3CCC2C3)cc1` (configuration not stated) gave Rin1 Abl inh -2, TDP2 inh 2, UHRF1 binding -2, LEDGF integ inh 2 and MBD2 inh -1.
For O=C1C(NC(=O)N2c3ccccc3C=Cc3ccccc32)CCCCN1Cc1cccc(Cl)c1 (configuration not stated) the results were TDP2 inh -11, UHRF1 binding -1, LEDGF integ inh -4 and MBD2 inh 1.
`CC(=O)c1cc(-c2ccc3c(c2)OCO3)c(=O)n2c1CCC2` gave TDP2 inh 5, UHRF1 binding -1, LEDGF integ inh 2 and MBD2 inh 2.
COc1ccc(Cl)cc1Nc1nc(NCCO)nc(N2CCCC2)n1 was read as Rin1 Abl inh -2, TDP2 inh 4, UHRF1 binding 72*, LEDGF integ inh 24*, MBD2 inh 17*, UHRF1 DNA bind 1, MBD2 DBD conf 10, IN multimer act 2, TRFRET interf -7 and LEDGF integ conf -1.
For CCc1ccccc1NC(=O)CCS(=O)(=O)c1ccc(OC)cc1 the results were Rin1 Abl inh 4, TDP2 inh 2, UHRF1 binding 75*, LEDGF integ inh 16*, MBD2 inh 40*, UHRF1 DNA bind 13, MBD2 DBD conf 4, IN multimer act 3, TRFRET interf -11 and LEDGF integ conf -1.
Screening O=C(COC(=O)c1ccccc1)Nc1ncc([N+](=O)[O-])s1 returned Rin1 Abl inh -1, TDP2 inh 4, UHRF1 binding 44*, LEDGF integ inh 15*, MBD2 inh 15*, UHRF1 DNA bind 48*, MBD2 DBD conf 18*, IN multimer act 4, TRFRET interf -22 and LEDGF integ conf 34*.
COc1cccc2c1C(=O)c1c(O)c3c(c(O)c1C2=O)CC(O)(C(C)=O)CC3OC1CC(N(C)C)C(O)C(C)O1 (configuration not stated) was read as Rin1 Abl inh -15, TDP2 inh -6, UHRF1 binding 96*, LEDGF integ inh 14*, MBD2 inh 111*, UHRF1 DNA bind 101*, MBD2 DBD conf 111*, IN multimer act 3, TRFRET interf -16 and LEDGF integ conf 32*.
For COC(=O)[C@H](Cc1ccccc1)NC(=O)[C@H]1C[C@@]2(N3CCCC3)c3ccccc3N(C(=O)OC(C)(C)C)[C@H]2N1C(=O)OC(C)(C)C the results were TDP2 inh -5, UHRF1 binding 0, LEDGF integ inh 0 and MBD2 inh 0.
Screening O=C(c1ccc(F)c(F)c1)N1CCC(Oc2cccnc2)CC1 returned TDP2 inh -9, UHRF1 binding 5, LEDGF integ inh 5 and MBD2 inh 6.
For COC(=O)Cc1nnn2c1[C@H](C)[C@H](c1cccc(OC)c1OC)OCC2 the results were TDP2 inh 0, UHRF1 binding 26*, LEDGF integ inh 11, MBD2 inh 16*, UHRF1 DNA bind 6 and MBD2 DBD conf 3.
`c1coc(-c2ccc3nncn3c2)c1` gave Rin1 Abl inh 3, TDP2 inh 13, UHRF1 binding 76*, LEDGF integ inh 57*, MBD2 inh 39*, UHRF1 DNA bind 62*, MBD2 DBD conf 34*, IN multimer act 23*, TRFRET interf -116 and LEDGF integ conf 73*.
For O=S(=O)(c1cccc2cccnc12)N1CCC(c2cn3ccccc3n2)CC1 the results were TDP2 inh 6, UHRF1 binding -1, LEDGF integ inh 1 and MBD2 inh -5.
Screening CCCCCNC(=O)C(c1cccc2ccccc12)n1c(=O)c(-c2ccco2)nc2ccccc21 (configuration not stated) returned TDP2 inh 2, UHRF1 binding -3, LEDGF integ inh -1 and MBD2 inh 0.
Cc1ccc(NC(=O)CN(C)C(=O)c2cccc(-n3cccc3)c2)cc1 was read as Rin1 Abl inh 6, TDP2 inh -11, UHRF1 binding 77*, LEDGF integ inh 2, MBD2 inh 36*, UHRF1 DNA bind 66* and MBD2 DBD conf 47*.

Bioassay records (PubChem)
